Measured values as given in ChEMBL document CHEMBL1126244, “HIV-1 protease inhibitors based on hydroxyethylene dipeptide isosteres: an investigation into the role of the P1' side chain on structure-activity” (J Med Chem, 1992).
pIC50: −log10 of the molar value. In brackets after ≈: the same amount, converted by molar mass.

Assays:
[1] = target: Human immunodeficiency virus type 1 protease (Human immunodeficiency virus 1, UniProt Q72874); experiment: Inhibition of HIV-1 protease
[2] = test system: Human immunodeficiency virus 1; experiment: Ex vivo antiviral activity in H9 T-lymphoid cells infected with HIV-1(IIIB).; format: functional; conditions: read-out: MIC100
Outline: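 Human H9 T-lymphoid cells acutely infected with HIV-1 IIIB isolate, MOI 0.01; compound added in DMSO at time of infection, refreshed every 2–3 days when culture sampled and half the medium replaced. Spread read by indirect immunofluorescence (anti-HIV-1 human serum primary antibody) at 14 days; MIC100 = minimum concentration completely preventing spread of infection through the culture, in nM.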

`CC(C)C[C@H](NC(=O)[C@H](C/C=C/c1ccccc1)C[C@H](O)[C@H](Cc1ccccc1)NC(=O)OC(C)(C)C)C(=O)N[C@@H](Cc1ccccc1)C(N)=O` was tested, and the pIC50 [1] was 9.64 and the MIC [2] was 6 µM (≈ 4.19 µg/mL).

In the case of `CC(C)(C)OC(=O)N[C@@H](Cc1ccccc1)[C@@H](O)C[C@@H](Cc1ccc(I)cc1)C(=O)N[C@H]1c2ccccc2C[C@H]1O`, the pIC50 [1] was 9.14.

`CC(C)C[C@H](NC(=O)[C@H](Cc1ccccc1)C[C@H](O)[C@H](Cc1ccccc1)NC(=O)OC(C)(C)C)C(=O)N[C@@H](Cc1ccccc1)C(N)=O` was tested, and the pIC50 [1] was 9.38 and the MIC [2] was 3 µM (≈ 2.02 µg/mL).

`Cc1ccc(C[C@H](C[C@H](O)[C@H](Cc2ccccc2)NC(=O)OC(C)(C)C)C(=O)N[C@H]2c3ccccc3C[C@H]2O)cc1` showed a pIC50 [1] of 9.54 and an MIC [2] of 0.2 µM (≈ 0.112 µg/mL).

Work on `CC(C)(C)OC(=O)N[C@@H](Cc1ccccc1)[C@@H](O)C[C@@H](CCc1cnc2ccccc2n1)C(=O)N[C@H]1c2ccccc2C[C@H]1O` yielded a pIC50 [1] of 9.77.

Compound `CCCCCCCCCCCCCCC[C@H](C[C@H](O)[C@H](Cc1ccccc1)NC(=O)OC(C)(C)C)C(=O)N[C@H]1c2ccccc2C[C@H]1O` has a pIC50 [1] of less than 5.52.

With `CC(C)(C)OC(=O)N[C@@H](Cc1ccccc1)[C@@H](O)C[C@@H](Cc1ccc(CCO)cc1)C(=O)N[C@H]1c2ccccc2C[C@H]1O` the pIC50 [1] was 9.80 and the MIC [2] was 0.05 µM (≈ 0.0294 µg/mL).

`CC(C)(C)OC(=O)N[C@@H](Cc1ccccc1)[C@@H](O)C[C@@H](Cc1ccc(F)cc1)C(=O)N[C@H]1c2ccccc2C[C@H]1O` gave a pIC50 [1] of 9.36.

In the case of `COCCN(CCCc1ccc(C[C@H](C[C@H](O)[C@H](Cc2ccccc2)NC(=O)OC(C)(C)C)C(=O)N[C@H]2c3ccccc3C[C@H]2O)cc1)CCOC`, the pIC50 [1] was 9.23 and the MIC [2] was 0.2 µM (≈ 0.144 µg/mL).

With `CSc1ccc(C[C@H](C[C@H](O)[C@H](Cc2ccccc2)NC(=O)OC(C)(C)C)C(=O)N[C@H]2c3ccccc3C[C@H]2O)cc1` the pIC50 [1] was 9.66.

`CC(C)(C)OC(=O)N[C@@H](Cc1ccccc1)[C@@H](O)C[C@@H](Cc1ccc(CCC[N+](C)(C)C)cc1)C(=O)N[C@H]1c2ccccc2C[C@H]1O` gave a pIC50 [1] of 9.04 and an MIC [2] of 0.1 µM.

For `CC(C)(C)OC(=O)N[C@@H](Cc1ccccc1)[C@@H](O)C[C@@H](Cc1ccc(CO)cc1)C(=O)N[C@H]1c2ccccc2C[C@H]1O`, the pIC50 [1] was 9.77.

For `CC(C)(C)OC(=O)N[C@@H](Cc1ccccc1)[C@@H](O)C[C@@H](Cc1ccc(N)cc1)C(=O)N[C@H]1c2ccccc2C[C@H]1O`, the pIC50 [1] was 9.51 and the MIC [2] was 0.2 µM (≈ 0.112 µg/mL).

Work on `CC(C)(C)OC(=O)N[C@@H](Cc1ccccc1)[C@@H](O)C[C@@H](Cc1cccc(O)c1)C(=O)N[C@H]1c2ccccc2C[C@H]1O` yielded a pIC50 [1] of 9.68.

Compound `COCCOCOCCc1ccc(C[C@H](C[C@H](O)[C@H](Cc2ccccc2)NC(=O)OC(C)(C)C)C(=O)N[C@H]2c3ccccc3C[C@H]2O)cc1` has a pIC50 [1] of 9.89 and an MIC [2] of 0.1 µM (≈ 0.0677 µg/mL).

In the case of `CC(C)(C)OC(=O)N[C@@H](Cc1ccccc1)[C@@H](O)C[C@@H](C/C=C/c1ccc(OCCN2CCOCC2)cc1)C(=O)N[C@H]1c2ccccc2C[C@H]1O`, the MIC [2] was 0.05 µM (≈ 0.035 µg/mL).

With `CC[C@H](C[C@H](O)[C@H](Cc1ccccc1)NC(=O)OC(C)(C)C)C(=O)N[C@H]1c2ccccc2C[C@H]1O` the pIC50 [1] was 7.46.

Work on `CC(C)C[C@H](NC(=O)[C@H](C)C[C@H](O)[C@H](Cc1ccccc1)NC(=O)OC(C)(C)C)C(=O)N[C@@H](Cc1ccccc1)C(N)=O` yielded a pIC50 [1] of 8.22.

Work on `CC(C)(C)OC(=O)N[C@@H](Cc1ccccc1)[C@@H](O)C[C@@H](Cc1c(F)c(F)c(F)c(F)c1F)C(=O)N[C@H]1c2ccccc2C[C@H]1O` yielded a pIC50 [1] of 9.22.

`CC(C)(C)OC(=O)N[C@@H](Cc1ccccc1)[C@@H](O)C[C@@H](Cc1ccc(O)cc1)C(=O)N[C@H]1c2ccccc2C[C@H]1O` gave an MIC [2] of 0.05 µM (≈ 0.028 µg/mL).

`CC(C)(C)OC(=O)N[C@@H](Cc1ccccc1)[C@@H](O)C[C@@H](C/C=C/c1ccc(O)cc1)C(=O)N[C@H]1c2ccccc2C[C@H]1O` gave a pIC50 [1] of 9.77 and an MIC [2] of 0.2 µM (≈ 0.117 µg/mL).

`CC(C)(C)OC(=O)N[C@@H](Cc1ccccc1)[C@@H](O)C[C@@H](Cc1ccccc1)C(=O)N[C@H]1c2ccccc2C[C@H]1O` showed a pIC50 [1] of 9.64 and an MIC [2] of 0.4 µM (≈ 0.218 µg/mL).

`CC(C)(C)OC(=O)N[C@@H](Cc1ccccc1)[C@@H](O)C[C@@H](Cc1ccc([N+](=O)[O-])cc1)C(=O)N[C@H]1c2ccccc2C[C@H]1O` showed a pIC50 [1] of 9.57.

With `CC(C)C[C@H](NC(=O)[C@H](CCCc1ccccc1)C[C@H](O)[C@H](Cc1ccccc1)NC(=O)OC(C)(C)C)C(=O)N[C@@H](Cc1ccccc1)C(N)=O` the pIC50 [1] was 9.44.

For `CC(C)(C)OC(=O)N[C@@H](Cc1ccccc1)[C@@H](O)C[C@@H](C/C=C/c1ccccc1)C(=O)N[C@H]1c2ccccc2C[C@H]1O`, the pIC50 [1] was 9.64 and the MIC [2] was 0.4 µM (≈ 0.228 µg/mL).

Work on `CC(C)(C)OC(=O)N[C@@H](Cc1ccccc1)[C@@H](O)C[C@@H](Cc1ccc(CCCN2CCOCC2)cc1)C(=O)N[C@H]1c2ccccc2C[C@H]1O` yielded a pIC50 [1] of 9.37 and an MIC [2] of 0.2 µM (≈ 0.134 µg/mL).

Compound `CN(C)CCCc1ccc(C[C@H](C[C@H](O)[C@H](Cc2ccccc2)NC(=O)OC(C)(C)C)C(=O)N[C@H]2c3ccccc3C[C@H]2O)cc1` has a pIC50 [1] of 9.22.

`CC(C)(C)OC(=O)N[C@@H](Cc1ccccc1)[C@@H](O)C[C@@H](Cc1ccc(CN2CCOCC2)cc1)C(=O)N[C@H]1c2ccccc2C[C@H]1O` was tested, and the pIC50 [1] was 8.94 and the MIC [2] was 0.1 µM (≈ 0.0644 µg/mL).

`CC(C)(C)OC(=O)N[C@@H](Cc1ccccc1)[C@@H](O)C[C@@H](Cc1ccc(S(C)(=O)=O)cc1)C(=O)N[C@H]1c2ccccc2C[C@H]1O` was tested, and the pIC50 [1] was 9.77.

`CC(C)(C)OC(=O)N[C@@H](Cc1ccccc1)[C@@H](O)C[C@@H](Cc1ccc(C(C)(C)C)cc1)C(=O)N[C@H]1c2ccccc2C[C@H]1O` was tested, and the pIC50 [1] was 9.57 and the MIC [2] was 0.2 µM (≈ 0.12 µg/mL).

`C[C@H](C[C@H](O)[C@H](Cc1ccccc1)NC(=O)OC(C)(C)C)C(=O)N[C@H]1c2ccccc2C[C@H]1O` gave a pIC50 [1] of 7.20.

With `COCCOCOCCCc1ccc(C[C@H](C[C@H](O)[C@H](Cc2ccccc2)NC(=O)OC(C)(C)C)C(=O)N[C@H]2c3ccccc3C[C@H]2O)cc1` the pIC50 [1] was 10.15 and the MIC [2] was 0.05 µM (≈ 0.0345 µg/mL).

With `CN(C)Cc1ccc(C[C@H](C[C@H](O)[C@H](Cc2ccccc2)NC(=O)OC(C)(C)C)C(=O)N[C@H]2c3ccccc3C[C@H]2O)cc1` the pIC50 [1] was 8.85.

For `CC(C)(C)OC(=O)N[C@@H](Cc1ccccc1)[C@@H](O)C[C@@H](Cc1ccc(CCCN2CCSCC2)cc1)C(=O)N[C@H]1c2ccccc2C[C@H]1O`, the pIC50 [1] was 9.00.

In the case of `CC(C)(C)OC(=O)N[C@@H](Cc1ccccc1)[C@@H](O)C[C@@H](Cc1ccc(C(F)(F)F)cc1)C(=O)N[C@H]1c2ccccc2C[C@H]1O`, the pIC50 [1] was 9.59.

`CC(C)(C)OC(=O)N[C@@H](Cc1ccccc1)[C@@H](O)C[C@@H](Cc1ccc(CCCO)cc1)C(=O)N[C@H]1c2ccccc2C[C@H]1O` was tested, and the pIC50 [1] was 10.00 and the MIC [2] was 0.05 µM (≈ 0.0301 µg/mL).

Compound `COC(CCc1ccc(C[C@H](C[C@H](O)[C@H](Cc2ccccc2)NC(=O)OC(C)(C)C)C(=O)N[C@H]2c3ccccc3C[C@H]2O)cc1)OC` has a pIC50 [1] of 10.10.

`C[S+]([O-])c1ccc(C[C@H](C[C@H](O)[C@H](Cc2ccccc2)NC(=O)OC(C)(C)C)C(=O)N[C@H]2c3ccccc3C[C@H]2O)cc1` (stereo partly specified) gave a pIC50 [1] of 9.29.

Compound `CC(C)C[C@H](NC(=O)[C@H](Cc1ccc(-c2ccccc2)cc1)C[C@H](O)[C@H](Cc1ccccc1)NC(=O)OC(C)(C)C)C(=O)N[C@@H](Cc1ccccc1)C(N)=O` has a pIC50 [1] of 9.37.

`CC(C)C[C@H](NC(=O)[C@H](Cc1cccc2ccccc12)C[C@H](O)[C@H](Cc1ccccc1)NC(=O)OC(C)(C)C)C(=O)N[C@@H](Cc1ccccc1)C(N)=O` gave a pIC50 [1] of 8.92.
